Data taken from ChEMBL document CHEMBL1134606, “Synthesis and structure-activity relationships of a new model of arylpiperazines. 5. Study of the physicochemical influence of the pharmacophore on 5-HT(1a)/alpha(1)-adrenergic receptor affinity: synthesis of a new derivative with mixed 5-HT(1a)/d(2) antagonist properties” (J Med Chem, 2001).

Assays:
[1] = biological target: T1, 5-hydroxytryptamine receptor 1A (Rattus norvegicus, UniProt P19327); test: In vitro binding affinity towards 5-hydroxytryptamine 1A receptor was determined using radioligand [3H]-8-OH-DPAT
T1 sequence (P19327 whole entry): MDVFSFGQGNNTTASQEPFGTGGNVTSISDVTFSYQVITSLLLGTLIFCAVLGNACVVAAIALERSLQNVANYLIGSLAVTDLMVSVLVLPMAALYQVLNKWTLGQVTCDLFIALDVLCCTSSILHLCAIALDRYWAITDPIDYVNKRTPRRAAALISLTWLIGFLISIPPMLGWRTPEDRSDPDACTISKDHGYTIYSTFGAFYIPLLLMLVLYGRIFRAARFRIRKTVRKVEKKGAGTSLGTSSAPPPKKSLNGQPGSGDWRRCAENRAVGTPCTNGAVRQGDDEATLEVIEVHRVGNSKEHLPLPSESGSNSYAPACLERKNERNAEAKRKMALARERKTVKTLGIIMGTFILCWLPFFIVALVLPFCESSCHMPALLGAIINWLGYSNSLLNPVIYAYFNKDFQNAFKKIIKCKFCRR
Method in brief: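 Rat (male Sprague-Dawley) cerebral cortex membranes, about 1 mg protein, incubated 15 min at 37 °C with 0.6 nM [3H]8-OH-DPAT plus competitor in 50 mM Tris-HCl with 10 nM clonidine and 30 nM prazosin, pH 7.4. Nonspecific binding with 10 µM 5-HT. Triplicates; GF/B filtration, scintillation counting; IC50 curve fit, Ki by Cheng-Prusoff; 2-4 experiments.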

[2] = biological target: T2, Adrenergic receptor alpha-1 (Rattus norvegicus, UniProt P15823+P23944+P43140); test: In vitro binding affinity towards alpha-1 adrenergic receptor using radioligand [3H]prazosin; format: protein assay
T2 sequence (P15823 whole entry): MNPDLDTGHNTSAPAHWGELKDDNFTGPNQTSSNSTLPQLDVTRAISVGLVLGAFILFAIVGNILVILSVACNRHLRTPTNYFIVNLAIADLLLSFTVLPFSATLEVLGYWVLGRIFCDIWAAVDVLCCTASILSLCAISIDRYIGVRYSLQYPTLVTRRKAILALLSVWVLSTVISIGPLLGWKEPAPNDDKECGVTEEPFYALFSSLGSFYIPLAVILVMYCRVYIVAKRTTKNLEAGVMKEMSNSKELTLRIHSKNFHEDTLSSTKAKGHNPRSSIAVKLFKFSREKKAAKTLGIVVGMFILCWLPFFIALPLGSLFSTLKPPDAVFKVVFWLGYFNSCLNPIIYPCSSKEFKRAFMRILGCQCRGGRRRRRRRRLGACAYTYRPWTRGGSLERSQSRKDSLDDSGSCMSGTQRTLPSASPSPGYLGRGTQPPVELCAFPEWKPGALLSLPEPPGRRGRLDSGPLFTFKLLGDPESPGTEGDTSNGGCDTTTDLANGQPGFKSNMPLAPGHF
T2 sequence (P23944 whole entry): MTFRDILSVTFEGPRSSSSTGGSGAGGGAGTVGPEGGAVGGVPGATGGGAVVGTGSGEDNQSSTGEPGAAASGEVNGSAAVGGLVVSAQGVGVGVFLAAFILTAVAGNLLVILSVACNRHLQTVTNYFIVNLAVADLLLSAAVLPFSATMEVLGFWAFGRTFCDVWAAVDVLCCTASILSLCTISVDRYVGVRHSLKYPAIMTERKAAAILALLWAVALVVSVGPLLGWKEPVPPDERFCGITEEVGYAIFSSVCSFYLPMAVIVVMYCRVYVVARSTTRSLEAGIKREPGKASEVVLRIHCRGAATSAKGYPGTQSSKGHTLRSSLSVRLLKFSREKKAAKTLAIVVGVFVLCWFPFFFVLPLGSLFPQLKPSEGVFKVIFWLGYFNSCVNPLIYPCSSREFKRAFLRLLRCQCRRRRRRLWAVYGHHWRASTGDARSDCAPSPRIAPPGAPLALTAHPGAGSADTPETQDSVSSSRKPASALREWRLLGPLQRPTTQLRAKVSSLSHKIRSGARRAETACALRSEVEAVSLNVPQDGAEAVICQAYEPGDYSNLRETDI
T2 sequence (P43140 whole entry): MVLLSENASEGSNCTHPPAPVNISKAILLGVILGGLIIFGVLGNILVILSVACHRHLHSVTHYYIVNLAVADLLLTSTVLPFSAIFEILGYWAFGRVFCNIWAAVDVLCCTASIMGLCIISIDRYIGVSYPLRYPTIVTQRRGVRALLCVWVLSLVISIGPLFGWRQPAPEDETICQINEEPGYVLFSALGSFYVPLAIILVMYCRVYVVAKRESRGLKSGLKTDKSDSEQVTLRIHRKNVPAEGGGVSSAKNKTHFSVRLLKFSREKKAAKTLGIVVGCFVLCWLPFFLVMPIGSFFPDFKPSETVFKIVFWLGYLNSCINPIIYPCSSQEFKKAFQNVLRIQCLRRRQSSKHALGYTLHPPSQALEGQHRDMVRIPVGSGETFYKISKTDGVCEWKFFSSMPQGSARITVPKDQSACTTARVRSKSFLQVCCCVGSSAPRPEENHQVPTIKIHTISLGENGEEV
Method in brief: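 Cerebral cortex from male Sprague-Dawley rats, membranes (about 250 µg protein) in 50 mM Tris-HCl/10 mM MgCl2 pH 7.4, incubated 30 min at 25 °C with 0.2 nM [3H]prazosin and varied competitor concentrations; 10 µM phentolamine for nonspecific. Triplicates, filtration and scintillation counting; Ki from fitted IC50 by Cheng-Prusoff.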

[3] = biological target: D(2) dopamine receptor (Rattus norvegicus) (UniProt P61169); test: In vitro binding affinity towards D2 receptor was determined
[4] = biological target: 5-hydroxytryptamine receptor 4 (Rattus norvegicus); test: In vitro binding affinity towards 5-HT4 receptor was determined
[5] = biological target: 5-hydroxytryptamine receptor 3A (Rattus norvegicus) (UniProt P35563); test: In vitro binding affinity towards 5-hydroxytryptamine 3 receptor was determined
[6] = biological target: 5-hydroxytryptamine receptor 2A (Rattus norvegicus) (UniProt P14842); test: In vitro binding affinity towards 5-hydroxytryptamine 2A receptor was determined
Sequence of 5-hydroxytryptamine receptor 2A (Rattus norvegicus) (P14842 whole entry, looked up): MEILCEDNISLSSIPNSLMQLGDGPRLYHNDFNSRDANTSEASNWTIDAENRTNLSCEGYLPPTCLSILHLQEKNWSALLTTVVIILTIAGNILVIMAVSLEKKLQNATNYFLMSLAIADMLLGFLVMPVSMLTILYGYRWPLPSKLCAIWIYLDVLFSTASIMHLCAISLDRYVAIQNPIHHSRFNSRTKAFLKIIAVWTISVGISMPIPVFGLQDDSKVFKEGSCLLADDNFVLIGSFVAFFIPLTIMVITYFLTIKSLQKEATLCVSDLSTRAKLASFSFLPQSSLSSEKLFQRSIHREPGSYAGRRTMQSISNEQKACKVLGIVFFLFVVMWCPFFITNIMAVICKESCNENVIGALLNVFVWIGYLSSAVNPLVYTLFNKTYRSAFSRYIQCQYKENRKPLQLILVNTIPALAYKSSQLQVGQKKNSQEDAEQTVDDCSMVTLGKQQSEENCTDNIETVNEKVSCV

Sequence of 5-hydroxytryptamine receptor 3A (Rattus norvegicus) (P35563 whole entry, looked up): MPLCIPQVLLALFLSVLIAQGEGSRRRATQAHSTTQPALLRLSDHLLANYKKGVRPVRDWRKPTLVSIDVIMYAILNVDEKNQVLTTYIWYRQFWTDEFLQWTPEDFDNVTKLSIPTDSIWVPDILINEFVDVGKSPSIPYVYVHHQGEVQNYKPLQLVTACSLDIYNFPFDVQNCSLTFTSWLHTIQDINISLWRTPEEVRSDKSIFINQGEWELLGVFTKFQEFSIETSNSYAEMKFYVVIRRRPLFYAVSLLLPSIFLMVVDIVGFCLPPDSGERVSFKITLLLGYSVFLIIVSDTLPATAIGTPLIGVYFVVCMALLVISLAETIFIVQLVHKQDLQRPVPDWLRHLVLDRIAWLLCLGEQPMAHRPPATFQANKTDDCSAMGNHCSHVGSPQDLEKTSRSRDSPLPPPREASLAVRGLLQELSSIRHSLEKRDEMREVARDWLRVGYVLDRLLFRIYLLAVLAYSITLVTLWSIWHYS
Sequence of D(2) dopamine receptor (Rattus norvegicus) (P61169 whole entry, looked up): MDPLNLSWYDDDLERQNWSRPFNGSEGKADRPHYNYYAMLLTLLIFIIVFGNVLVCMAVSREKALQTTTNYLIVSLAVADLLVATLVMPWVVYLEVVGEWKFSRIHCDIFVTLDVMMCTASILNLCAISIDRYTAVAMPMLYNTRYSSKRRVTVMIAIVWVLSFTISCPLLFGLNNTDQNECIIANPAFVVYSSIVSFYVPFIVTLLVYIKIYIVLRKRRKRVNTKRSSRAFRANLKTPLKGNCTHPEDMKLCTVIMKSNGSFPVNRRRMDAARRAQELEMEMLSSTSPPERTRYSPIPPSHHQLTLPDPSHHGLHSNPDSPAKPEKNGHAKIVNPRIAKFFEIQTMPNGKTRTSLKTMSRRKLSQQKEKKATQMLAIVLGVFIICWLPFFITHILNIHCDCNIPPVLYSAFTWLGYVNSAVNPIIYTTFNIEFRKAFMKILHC

Row | SMILES | Ki [1] [nM] | Ki [2] [nM] | other results
1 | CCCCOc1ccccc1N1CCN(CCCN2C(=O)C3CCCN3C2=O)CC1.Cl (stereo not drawn) | 11 | 30 | –
2 | CCCOC(=O)c1ccccc1N1CCN(CCCCN2CC(=O)N3CCCCC3C2=O)CC1.Cl (stereo not drawn) | 24 | 561 | –
3 | CCCCOc1ccccc1N1CCN(CCCCN2C(=O)C3CCCCN3C2=O)CC1.Cl (stereo not drawn) | 1.2 | 0.4 | –
4 | Cl.N#Cc1ccccc1N1CCN(CCCN2CC(=O)N3CCCC3C2=O)CC1 (stereo not drawn) | 31 | 28 | –
5 | Cl.Nc1cccc(N2CCN(CCCCN3C(=O)C4CCCCN4C3=O)CC2)c1 (stereo not drawn) | 80 | 215 | –
6 | Cc1ccccc1N1CCN(CCCN2CC(=O)N3CCCC3C2=O)CC1.Cl (stereo not drawn) | 27 | 23 | –
7 | Cl.O=C1C2CCCN2C(=O)N1CCCN1CCN(c2cccc(Br)c2)CC1 (stereo not drawn) | 33 | 29 | –
8 | Cl.N#Cc1ccccc1N1CCN(CCCCN2CC(=O)N3CCCCC3C2=O)CC1 (stereo not drawn) | 14 | 27 | –
9 | CCCNC(=O)c1ccccc1N1CCN(CCCCN2CC(=O)N3CCCC3C2=O)CC1.Cl (stereo not drawn) | > 1000 | > 1000 | –
10 | COc1ccccc1N1CCN(CCCN2CC(=O)N3CCCCC3C2=O)CC1.Cl (stereo not drawn) | 126 | 16 | –
11 | CCCOC(=O)c1ccccc1N1CCN(CCCN2CC(=O)N3CCCC3C2=O)CC1.Cl (stereo not drawn) | – | 26 | –
12 | CCCOC(=O)c1ccccc1N1CCN(CCCN2C(=O)C3CCCCN3C2=O)CC1.Cl (stereo not drawn) | 60 | 41 | –
13 | Cl.O=C1C2CCCCN2C(=O)N1CCCCN1CCN(c2cccc(Br)c2)CC1 (stereo not drawn) | 4 | 5.3 | –
14 | Cl.N#Cc1ccccc1N1CCN(CCCCN2C(=O)C3CCCN3C2=O)CC1 (stereo not drawn) | 3.7 | 8 | –
15 | Cc1ccccc1N1CCN(CCCCN2C(=O)C3CCCN3C2=O)CC1.Cl (stereo not drawn) | 16 | 10 | –
16 | CC(C)C(=O)Nc1cccc(N2CCN(CCCN3CC(=O)N4CCCC4C3=O)CC2)c1.Cl (stereo not drawn) | 326 | > 1000 | –
17 | CCCCOc1ccccc1N1CCN(CCCN2CC(=O)N3CCCCC3C2=O)CC1.Cl (stereo not drawn) | 110 | 79 | –

Row | SMILES | Ki [1] [nM] | Ki [2] [nM] | other results
18 | COc1ccccc1N1CCN(CCCCN2CC(=O)N3CCCC3C2=O)CC1.Cl (stereo not drawn) | 8.6 | 28 | –
19 | CC(C)C(=O)Nc1cccc(N2CCN(CCCN3C(=O)C4CCCCN4C3=O)CC2)c1.Cl (stereo not drawn) | > 1000 | > 10000 | –
20 | Cl.O=C1C2CCCN2C(=O)CN1CCCCN1CCN(c2cccc(C(F)(F)F)c2)CC1 (stereo not drawn) | 3.6 | 95 | –
21 | Cl.Nc1cccc(N2CCN(CCCN3C(=O)C4CCCN4C3=O)CC2)c1 (stereo not drawn) | > 1000 | > 1000 | –
22 | CCCNC(=O)c1ccccc1N1CCN(CCCN2CC(=O)N3CCCCC3C2=O)CC1.Cl (stereo not drawn) | > 10000 | > 1000 | –
23 | CC(C)C(=O)Nc1cccc(N2CCN(CCCCN3C(=O)C4CCCN4C3=O)CC2)c1.Cl (stereo not drawn) | – | > 10000 | –
24 | CCCOC(=O)c1ccccc1N1CCN(CCCCN2C(=O)C3CCCN3C2=O)CC1.Cl (stereo not drawn) | 3.9 | 51 | –
25 | CCS(=O)(=O)Nc1cccc(N2CCN(CCCCN3C(=O)C4CCCN4C3=O)CC2)c1.Cl (stereo not drawn) | 27 | > 10000 | Ki [3]: 22 nM; Ki [4]: > 1000 nM; Ki [5]: > 1000 nM; Ki [6]: > 1000 nM
26 | CCCCOc1ccccc1N1CCN(CCCCN2CC(=O)N3CCCC3C2=O)CC1.Cl (stereo not drawn) | 6.5 | 18 | –
27 | Cc1ccccc1N1CCN(CCCN2C(=O)C3CCCCN3C2=O)CC1.Cl (stereo not drawn) | 134 | 5.3 | –
28 | CCCNC(=O)c1ccccc1N1CCN(CCCN2C(=O)C3CCCN3C2=O)CC1.Cl (stereo not drawn) | > 1000 | > 1000 | –
29 | Cl.O=C1C2CCCCN2C(=O)CN1CCCN1CCN(c2cccc(C(F)(F)F)c2)CC1 (stereo not drawn) | 214 | 252 | –
30 | Cc1ccccc1N1CCN(CCCCN2CC(=O)N3CCCCC3C2=O)CC1.Cl (stereo not drawn) | 27 | 29 | –
31 | Cl.N#Cc1ccccc1N1CCN(CCCN2C(=O)C3CCCCN3C2=O)CC1 (stereo not drawn) | 33 | 13 | –
32 | CCCNC(=O)c1ccccc1N1CCN(CCCCN2C(=O)C3CCCCN3C2=O)CC1.Cl (stereo not drawn) | 341 | > 1000 | –
33 | CC(C)C(=O)Nc1cccc(N2CCN(CCCCN3CC(=O)N4CCCCC4C3=O)CC2)c1.Cl (stereo not drawn) | 169 | > 10000 | –
